Data from PMC3254186 (Frontiers in Pharmacology, 2011).

Experiments:
Format in all cases: cell-based
Kir3.1/3.2 (GIRK) = biological target: T1, Kir3.1/3.2 (GIRK) (Homo sapiens, UniProt P48051+P48549); assay: Tl+ flux assay, mGluR8-activated GIRK in HEK-293 cells; conditions: from Tl+ flux IC50 values
T1 sequence (P48549 1-501): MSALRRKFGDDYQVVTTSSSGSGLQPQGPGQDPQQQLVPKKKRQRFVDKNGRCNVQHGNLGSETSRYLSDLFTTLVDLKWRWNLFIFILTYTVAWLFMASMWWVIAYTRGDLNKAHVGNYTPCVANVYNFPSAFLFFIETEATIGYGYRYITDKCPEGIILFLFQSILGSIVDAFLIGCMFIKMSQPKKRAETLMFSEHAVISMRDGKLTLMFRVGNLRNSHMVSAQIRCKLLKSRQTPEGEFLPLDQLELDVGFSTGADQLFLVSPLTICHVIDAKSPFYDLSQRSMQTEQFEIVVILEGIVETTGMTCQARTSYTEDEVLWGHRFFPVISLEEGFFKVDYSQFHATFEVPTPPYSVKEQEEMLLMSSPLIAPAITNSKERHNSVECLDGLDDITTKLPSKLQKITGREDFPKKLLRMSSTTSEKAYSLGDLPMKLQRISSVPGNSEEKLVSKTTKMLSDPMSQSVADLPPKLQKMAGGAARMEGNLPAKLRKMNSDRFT
T1 sequence (P48051 1-423): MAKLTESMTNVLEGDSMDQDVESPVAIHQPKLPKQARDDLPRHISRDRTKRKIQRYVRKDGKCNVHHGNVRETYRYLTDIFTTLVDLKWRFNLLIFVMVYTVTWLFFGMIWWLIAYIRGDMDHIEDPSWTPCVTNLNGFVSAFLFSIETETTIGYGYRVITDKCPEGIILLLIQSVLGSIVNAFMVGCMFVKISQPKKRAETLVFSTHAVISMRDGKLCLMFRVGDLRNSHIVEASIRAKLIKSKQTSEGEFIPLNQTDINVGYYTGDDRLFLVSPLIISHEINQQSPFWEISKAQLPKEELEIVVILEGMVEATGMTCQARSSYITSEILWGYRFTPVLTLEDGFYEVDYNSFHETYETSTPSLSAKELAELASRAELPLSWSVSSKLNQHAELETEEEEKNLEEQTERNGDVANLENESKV
How it was run: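 mGluR8/GIRK/HEK monoclonal cells stably expressing Kir3.1/3.2, M4 receptor and rat mGlu8a, loaded with FluoZin-2. Test compound pre-incubated 20 min (1:3 serial dilutions from 10 mM DMSO stock). Tl+ buffer (12 mM Tl2SO4, pH 7.3) added with glutamate at EC80, set daily from an 11-point curve. Imaged at 1 Hz (ex 470, em 540 nm), 20–23°C. Slope taken 5–15 s post-addition, vehicle-corrected. CRC n = 3. Selectivity taken from the Tl+ flux IC50 values for GIRK and Kir1.1-S44D.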

Kir3.1/3.2 = biological target: T2, Kir3.1/3.2 (Homo sapiens, UniProt P48051+P48549); assay: Two-electrode voltage clamp in Xenopus oocytes, Kir3.1/3.2
T2 sequence (P48549 1-501): T1 sequence (P48549 1-501)
T2 sequence (P48051 1-423): T1 sequence (P48051 1-423)
How it was run: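 Xenopus oocytes were injected with Kir3.1/3.2 or Kir3.1/3.4 cRNA and voltage-clamped with two electrodes at 20–23°C, with current at −80 mV followed over time. The bath was switched from K+-free to 90 mM K+ to activate the channel. Test compound in 90K was applied continuously at graded concentrations, then 2 mM Ba2+ was added. A final 0K switch measured leak. Time constant derived (n = 6 at 25 μM). Percent inhibition n = 4–6.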

Kir7.1 = biological target: T3, Kir7.1 (Homo sapiens, UniProt O60928); assay: Two-electrode voltage clamp in Xenopus oocytes, Kir7.1
T3 sequence (O60928 1-360): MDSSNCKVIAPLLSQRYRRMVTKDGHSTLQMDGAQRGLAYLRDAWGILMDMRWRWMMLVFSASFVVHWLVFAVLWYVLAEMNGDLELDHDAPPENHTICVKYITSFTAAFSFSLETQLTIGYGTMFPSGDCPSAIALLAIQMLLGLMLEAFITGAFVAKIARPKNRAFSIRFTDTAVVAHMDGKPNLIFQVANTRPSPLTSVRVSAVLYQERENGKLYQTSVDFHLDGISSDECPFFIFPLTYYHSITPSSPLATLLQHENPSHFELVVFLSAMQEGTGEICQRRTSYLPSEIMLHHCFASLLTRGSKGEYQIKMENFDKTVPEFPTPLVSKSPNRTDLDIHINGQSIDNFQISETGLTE
How it was run: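 Stage V–VI Xenopus oocytes were defolliculated with 1 mg/mL collagenase and injected with 0.5–10 ng cRNA. They were kept at 16°C in modified L-15 for 24–72 h. Two-electrode voltage clamp at 20–23°C: held at −75 mV and stepped to −120 mV for 200 ms every 5 s, with current at −120 mV tracked over time. Test compound (50 μM) was perfused, then 2 mM Ba2+. Time constant of inhibition derived.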

selectivity for GIRK over Kir1.1 (Kir3.1/3.2 (GIRK)): 10 fold
IC50 (Kir3.1/3.2): ~10 µM
time constant (τ) for inhibition of Kir3.1/3.2 currents (Kir3.1/3.2; TEVC oocytes, 25 μM, mean ± SEM, n = 6): 28 ± 4 s
inhibition at 10 µM (Kir3.1/3.2; read-out: inhibition of GIRK current (Kir3.1/3.2)): ~50%
time constant of Kir7.1 inhibition (Kir7.1; TEVC oocytes, 50 μM, n = 8): 38 ± 6 s
inhibition at 50 µM (Kir7.1; read-out: inhibition of Kir7.1): 66 ± 6%
SMILES: Cc1ccc(OCC(O)Cn2c(=N)n(Cc3ccccc3)c3ccccc32)cc1 (stereo not drawn) [Compound 1, 1-(3-benzyl-2-imino-2,3-dihydro-1H-benzo[d]imidazol-1-yl)-3-(p-tolyloxy)propan-2-ol]
